Experimental data from PubChem BioAssay.
The source made the active and inactive calls.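 How the source made its calls, unless noted: active means viability loss from added drug above about 55%, and viability with drug at most 40%, in both replicates (limit read from the data, passing the limit was not always enough); inconclusive means both conditions met in only one replicate; inactive means neither replicate meets both conditions.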

Columns and labels:
[1] = reducers of endogenous Her2 protein level, primary screen, SKBR3 breast tumor cells, AlphaScreen, ATP viability (AID 461;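 active means Her2 level under about 52% in both replicate screens, with viability over 70% of control, limit read from the data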;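 on Her2 level: lower value means less Her2 protein in the cells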;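 on viability: percent of carrier control wells set as 100% viability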); conditions: 18-24 h, measured here: SKBR3 viability, ATP luminescence, at 10 µM
[2] = target: Receptor tyrosine-protein kinase erbB-2 (Homo sapiens) (UniProt P04626); experiment: as above; conditions: 18-24 h, at 10 µM, stronger effect = lower value
Receptor tyrosine-protein kinase erbB-2 (Homo sapiens), sequence (P04626 whole entry, looked up): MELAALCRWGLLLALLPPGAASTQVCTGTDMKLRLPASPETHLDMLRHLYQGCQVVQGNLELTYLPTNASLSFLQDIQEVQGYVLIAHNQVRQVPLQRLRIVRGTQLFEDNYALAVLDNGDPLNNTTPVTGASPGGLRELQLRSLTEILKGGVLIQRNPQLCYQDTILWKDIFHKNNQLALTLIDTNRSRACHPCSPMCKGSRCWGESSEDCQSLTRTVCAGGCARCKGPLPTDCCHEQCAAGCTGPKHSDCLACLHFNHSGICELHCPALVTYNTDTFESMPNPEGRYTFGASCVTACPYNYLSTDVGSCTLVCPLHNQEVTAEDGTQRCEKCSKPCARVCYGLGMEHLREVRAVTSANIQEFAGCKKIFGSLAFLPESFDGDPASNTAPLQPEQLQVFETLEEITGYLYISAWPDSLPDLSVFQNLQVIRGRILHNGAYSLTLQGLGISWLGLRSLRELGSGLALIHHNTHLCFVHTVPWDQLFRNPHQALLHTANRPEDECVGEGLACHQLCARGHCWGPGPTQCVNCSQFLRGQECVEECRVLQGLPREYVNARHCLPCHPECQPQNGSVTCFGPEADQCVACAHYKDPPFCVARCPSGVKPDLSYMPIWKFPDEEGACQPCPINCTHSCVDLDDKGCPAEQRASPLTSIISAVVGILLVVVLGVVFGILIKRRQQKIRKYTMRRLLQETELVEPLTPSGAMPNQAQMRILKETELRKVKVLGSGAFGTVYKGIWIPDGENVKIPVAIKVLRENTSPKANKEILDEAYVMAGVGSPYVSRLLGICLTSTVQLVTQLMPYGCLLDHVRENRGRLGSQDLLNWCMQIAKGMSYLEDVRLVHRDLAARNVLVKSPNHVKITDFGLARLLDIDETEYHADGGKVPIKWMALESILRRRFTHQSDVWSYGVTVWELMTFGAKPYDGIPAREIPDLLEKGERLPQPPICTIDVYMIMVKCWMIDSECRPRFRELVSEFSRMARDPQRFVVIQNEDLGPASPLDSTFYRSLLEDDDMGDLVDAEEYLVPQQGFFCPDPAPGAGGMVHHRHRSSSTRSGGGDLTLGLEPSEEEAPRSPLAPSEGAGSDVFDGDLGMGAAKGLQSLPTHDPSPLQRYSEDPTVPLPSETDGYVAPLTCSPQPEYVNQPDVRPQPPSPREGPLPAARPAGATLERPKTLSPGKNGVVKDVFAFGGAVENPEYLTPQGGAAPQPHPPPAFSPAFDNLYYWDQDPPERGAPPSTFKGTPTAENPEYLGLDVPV

[3] = SK-BR-3 cell growth inhibitors, pilot screen, 24 h, human (AID 572;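 active means viability at or below 10% of carrier control in both of two separate runs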;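 further: compound exposure lasted between 18 and 24 h rather than exactly 24 h; 100% = carrier-treated control wells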); conditions: SK-BR-3 viability, CellTiter-Glo luminescence, at 10 µM, stronger effect = lower value
[4] = HUVEC growth inhibition – cell-based, human, primary screen (AID 575;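 active means viability at or below 30% in both replicate assays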;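 further: 100% = median of untreated cell wells with 0.1% DMSO on each plate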); conditions: HUVEC proliferation, CellTiter-Glo luminescence, 72 h; at 10 µM; stronger effect = lower value
Outline: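 Test system: primary human umbilical vein endothelial cells. Quantity: 1250 cells/well. Compound: single 10 µM dose, 0.1% DMSO, from 5x medium stock. Timing: 72 h treatment at 37 °C. Detection: ATP-based CellTiter-Glo luminescent read. Benchmarks: vehicle and MePR control wells. Format: 384-well plates coated with collagen.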

[5] = growth inhibitors of H69AR lung tumor, primary screen, human, duplicate replicates (AID 580;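 active means viability at or under a set limit in both replicates, limit being median viability minus 3 SD, cut at about 48% in these data, passing the limit was not always enough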;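 further: 100% = mean luminescence of untreated wells and 0% = no signal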); conditions: H69AR lung tumor cells viability, ATP luminescence, 72 h; at 10 µM; stronger effect = lower value
[6] = reversal of MRP1-mediated doxorubicin resistance, pilot screen, H69AR cells, doxorubicin co-treatment (AID 601); conditions: CellTiter-Glo, 72 h, at 10 µM; for differential viability (reversal): stronger effect = higher value
[7] = 384-well plate pilot, post-Golgi transport modulator project, inhibition of yeast transport mutant growth (AID 636; in the data active means inhibition above about 31%); conditions: absorbance 615 nm, about 18 h, stronger effect = higher value
[8] = growth suppression of yeast trafficking mutant, preliminary HTS, modulators of trafficking downstream of Golgi apparatus project, 1536-format plate, OD 615 nm (AID 637; in the data active means inhibition above about 30%); conditions: yeast transport mutant growth, absorbance 615 nm, 18 h; stronger effect = higher value
[9] = H69AR cells + 2 uM doxorubicin, measured here: viability with 2 uM doxorubicin, stronger effect = lower value
[10] = H69AR cells, compound alone cytotoxicity

Compound	viability [1]	Her2 level [2]	viability [3]	viability [4]	viability [5]	differential viability (reversal) ([6]; H69AR cells + 2 uM doxorubicin)	viability [6, 9]	viability [6, 10]	inhibition [7]	inhibition [8]
O=C(Nc1ccc2c(c1)OCO2)C(c1ccccc1)N1CCC2(CC1)OCCO2 (stereo not given)	96.5%	101% (inactive)	96.5% (inactive)	82.6% (inactive)	96.3% (inactive)	7.72% (inactive)	88.6%	96.3%	-3.78% (inactive)	14.9% (inactive)
Brc1ccc2[nH]ncc2c1	101%	78% (inactive)	101% (inactive)	110% (inactive)	91.6% (inactive)	0.11% (inactive)	91.5%	91.6%	-2.5% (inactive)	1.43% (inactive)
COc1cccc(CN=CC2=C(O)CC(C)(C)CC2=O)c1OC	106%	114% (inactive)	106% (inactive)	101% (inactive)	100% (inactive)	-0.91% (inactive)	101%	100%	-1.69% (inactive)	-7.54% (inactive)
Cc1cc(NS(=O)(=O)c2ccc(NC(=O)C(C)N3C(=O)c4ccccc4C3=O)cc2)nc(C)n1 (stereo not given)	99%	92% (inactive)	99% (inactive)	112% (inactive)	97.4% (inactive)	5.72% (inactive)	91.7%	97.4%	-2.89% (inactive)	5.25% (inactive)
CN1C(=O)C(O)(CC(=O)c2ccc3c(c2)OCO3)c2ccccc21 (stereo not given)	99.5%	90.5% (inactive)	99.5% (inactive)	84.7% (inactive)	82.5% (inactive)	9.22% (inactive)	73.3%	82.5%	0.52% (inactive)	-0.83% (inactive)
CC(=O)Nc1ccc(S(=O)(=O)n2cnc(C)c2)cc1	91%	93.5% (inactive)	91% (inactive)	102% (inactive)	104% (inactive)	3.98% (inactive)	99.6%	104%	-0.53% (inactive)	-5% (inactive)
O=C(COc1ccccc1)Nc1ccccc1N1CCN(c2ccccc2)CC1	80%	86% (inactive)	80% (inactive)	96% (inactive)	84.2% (inactive)	1.58% (inactive)	82.6%	84.2%	-4.27% (inactive)	2.62% (inactive)
COc1ccc(S(=O)(=O)NC2CCCCC2)c(C)c1C	104%	91% (inactive)	104% (inactive)	90% (inactive)	96.3% (inactive)	8.58% (inactive)	87.7%	96.3%	-2.89% (inactive)	-2.9% (inactive)
CC1CCCN(C(=O)CN2CCN(C(=O)c3ccco3)CC2)C1 (stereo not given)	95.5%	89.5% (inactive)	95.5% (inactive)	91.2% (inactive)	93.2% (inactive)	11.7% (inactive)	81.6%	93.2%	-4.13% (inactive)	-1.8% (inactive)
COc1ccc(NC(=O)CCNC(=O)Cn2ccc3ccccc3c2=O)c(OC)c1	101%	91% (inactive)	101% (inactive)	108% (inactive)	103% (inactive)	14.4% (inactive)	88.1%	103%	-7.97% (inactive)	7.17% (inactive)
Cc1nnc2ccc(N3CCC4(CC3)OCCO4)nn12	101%	89.5% (inactive)	101% (inactive)	100% (inactive)	108% (inactive)	11.1% (inactive)	96.5%	108%	-6.22% (inactive)	-3% (inactive)
COc1ccc(-c2c(=O)n(OCc3ccccn3)c3ccccc3[n+]2[O-])cc1OC	105%	98% (inactive)	105% (inactive)	87.6% (inactive)	89.2% (inactive)	-2.4% (inactive)	91.6%	89.2%	-4% (inactive)	-3.65% (inactive)
CC(C)CC(=O)N1CCN(S(=O)(=O)c2ccc(F)cc2)CC1	86.5%	102% (inactive)	86.5% (inactive)	86.5% (inactive)	94.9% (inactive)	9.04% (inactive)	85.8%	94.9%	2.56% (inactive)	27% (inactive)
Cc1ccccc1C(=O)NC1CCN(Cc2nnnn2Cc2ccccc2)CC1	93.5%	78% (inactive)	93.5% (inactive)	91.3% (inactive)	98.2% (inactive)	2.56% (inactive)	95.6%	98.2%	-4.46% (inactive)	3.49% (inactive)
Nc1c(N2CCCCC2)c(=O)[nH]c(=O)n1-c1ccccc1	105%	139% (inactive)	105% (inactive)	102% (inactive)	109% (inactive)	13.9% (inactive)	95.3%	109%	-2.86% (inactive)	-4.33% (inactive)
Fc1ccc(-c2nnc(CN3CCN(c4ncc(C(F)(F)F)cc4Cl)CC3)o2)cc1	104%	87% (inactive)	104% (inactive)	63.4% (inactive)	90.5% (inactive)	-0.76% (inactive)	91.3%	90.5%	-1.43% (inactive)	3.61% (inactive)
CC(C)(C)N=C1NC(=NC(C)(C)C)c2ccccc21	77%	86% (inactive)	77% (inactive)	86% (inactive)	69.3% (inactive)	-11.5% (inactive)	80.8%	69.3%	0.92% (inactive)	-7.64% (inactive)
O=C(CCn1c(=O)oc2ccccc21)NCCN1CCc2ccccc2C1	77%	79% (inactive)	77% (inactive)	95.2% (inactive)	94.4% (inactive)	16% (inactive)	78.4%	94.4%	-2.24% (inactive)	3.02% (inactive)
Cc1cccc(NC(=O)c2cnc3sccn3c2=O)n1	99%	98.5% (inactive)	99% (inactive)	95.8% (inactive)	100% (inactive)	8.25% (inactive)	92.2%	100%	0.13% (inactive)	2.83% (inactive)
O=C(COC(=O)c1ccco1)NCc1cccs1	112%	97.5% (inactive)	112% (inactive)	98.9% (inactive)	106% (inactive)	10.7% (inactive)	95.3%	106%	-7.76% (inactive)	0% (inactive)
Cc1cc(C)n(C(=O)CCCCCC(=O)n2nc(C)cc2C)n1	116%	86.5% (inactive)	116% (inactive)	105% (inactive)	105% (inactive)	10.8% (inactive)	94.5%	105%	-9.32% (inactive)	-2.86% (inactive)
Cc1ccc2occ(CN3CCN(c4ccccc4)CC3)c(=O)c2c1	104%	104% (inactive)	104% (inactive)	89% (inactive)	87.5% (inactive)	-6.67% (inactive)	94.2%	87.5%	-1.04% (inactive)	-3.77% (inactive)
CCC(=O)N/C(N)=N/c1nc(C)c2cc(OC)ccc2n1	131%	67.5% (inactive)	131% (inactive)	59.5% (inactive)	80.7% (inactive)	-8.64% (inactive)	89.3%	80.7%	-0.13% (inactive)	-5.74% (inactive)
Cc1nnc(SCC(=O)NC(C)(C)C)n1CCc1ccccc1	93.5%	92.5% (inactive)	93.5% (inactive)	105% (inactive)	95.6% (inactive)	4.22% (inactive)	91.4%	95.6%	-6.53% (inactive)	5.65% (inactive)
NC(=O)c1oc2ccc(Cl)cc2c1NC(=O)CN1CCOCC1	93.5%	81% (inactive)	93.5% (inactive)	85.3% (inactive)	98.5% (inactive)	10.1% (inactive)	88.4%	98.5%	-5.26% (inactive)	-2.36% (inactive)
COC(=O)c1cc(=O)n2c(-c3ccc(OC)cc3)csc2n1	110%	97.5% (inactive)	110% (inactive)	96.2% (inactive)	92.6% (inactive)	10.6% (inactive)	82.1%	92.6%	-4.8% (inactive)	-0.16% (inactive)
Oc1ccc(C=Nc2cccc3ncccc23)c(O)c1	103%	84.5% (inactive)	103% (inactive)	80% (inactive)	84.9% (inactive)	-3.45% (inactive)	88.3%	84.9%	-2.93% (inactive)	0.81% (inactive)
Cc1nc(C)c(C(=O)Nc2ccc(Oc3ccccc3)cc2)o1	94.5%	82% (inactive)	94.5% (inactive)	66.4% (inactive)	103% (inactive)	23.8% (inactive)	79.4%	103%	-6.35% (inactive)	-6.5% (inactive)
COc1ccc(OC)c(-n2nnnc2SCC(=O)NCc2ccc3c(c2)OCO3)c1	98.5%	88% (inactive)	98.5% (inactive)	84.4% (inactive)	93.9% (inactive)	-1.01% (inactive)	94.9%	93.9%	-5.87% (inactive)	5.57% (inactive)
